B1: tRNA (parent)
chain: GUUCCGUUGGCGUAAUGGUAACGCGUCUCCCUCCUAAGGAGAAGACUGCGGGUUCGAGUCCCGUACGGAACG

Variants of: B1
Assay: yeast fitness, log relative to wild type (ln ratio); higher = fitter; tRNA-Arg(CCU), competitive growth, 37 C, 1 M NaCl
How it was run: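 Fitness is the natural log of a genotype's generation count divided by that of the wild type. A combinatorial library of tRNA-Arg(CCU) variants sat on a HIS3 centromeric plasmid in BY4742 lacking the chromosomal gene, from two independent transformations. Pools grew 4 generations in SC-HIS at 30 °C, then ~6.5 generations (~26.5 h) in SC-HIS 1M NaCl at 37 °C, with three outputs per input. Generations came from OD-scaled log2 output/input frequency, inverse-variance weighted across replicates, with variants counted by 125 bp paired-end Illumina sequencing.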

Variant | yeast fitness (ln)
U2C G6U A43C A69G A70G C71U | -0.13
G1A G6U C27U A43C C66A C71U | -0.498
G1A U2G C46U A69G C71U | -0.0958
C27U A43C C46U A69G | -0.0156
G1A U2G G6U A43C A70G | -0.263
U2C C27U A69G A70U | -0.175
G1A U2G C27U C66U | -0.174
G1A C66U A70U C71U | -0.212
G6U C27U A43C C66A A69G A70U C71U | -0.389
G1A C27U C46U A69G A70U C71U | -0.301
G1A U2G C27U A43C C46U | -0.038
G1A U2C G6U C46U C66U A70G C71U | -0.0224
U2G G6U C27U A70G C71U | -0.285
G1A C27U C46U A70U | -0.088
G1A C27U C46U A70G | -0.175
U2C A43C C71U | -0.168
U2C G6A A43C C46U C66A A70G | -0.123
G1A U2G G6U A43C C66U A69G A70U C71U | -0.4
G6U C46U C66U A69G A70U C71U | -0.434
G6A C46U A69G C71U | -0.109
A43C C66U A69G A70G C71U | -0.22
G1A G6A A43C C46U C66U A69G A70U C71U | -0.4
U2G G6A A43C C46U A69G A70U C71U | -0.347
G1A U2G C27U A43C C46U C66A A70U C71U | -0.35

Variant | yeast fitness (ln)
G1A U2C G6U C27U C46U A70U | -0.157
U2C C46U A69G | -0.0478
G1A G6A C46U C71U | -0.109
G1A U2G C27U A43C C46U C66A A69G A70U C71U | -0.456
U2C C27U C66A A70U | -0.0861
U2G G6U C27U A43C C46U C66A A70G | -0.21
G1A U2G G6A C27U C66U A70G | -0.349
G1A C27U A43C C46U C66A A69G A70G C71U | -0.305
G1A G6A C46U | -0.0333
G6A A43C C46U C66U A70U C71U | -0.268
G6U C66A A70U | -0.0008
G6U C27U A43C A70U C71U | -0.445
U2G G6A C46U A69G A70U | -0.21
G1A G6A A43C C46U A69G C71U | -0.194
U2C C27U A43C C46U A69G A70G C71U | -0.0222
G6U C46U A70G C71U | -0.202
G1A G6A C27U A43C C46U A69G A70G | -0.265
U2C G6U A43C C66A A69G A70G C71U | -0.0618
G1A C27U C46U C66U A70U C71U | -0.283
C66A A69G A70U | -0.0115
G1A U2C G6A A70U C71U | -0.126
U2G G6A C27U C66A A70G C71U | -0.149
G1A U2G G6U C27U A43C C46U C66U A69G A70U C71U | -0.434
G1A U2G G6A C46U A69G A70U | -0.165

Variant | yeast fitness (ln)
U2G G6U C27U A43C C46U A70U C71U | -0.228
G1A U2G G6U A43C C46U C66U C71U | -0.371
G1A U2G G6U C27U A43C A69G A70G C71U | -0.449
G1A G6U A43C C66U A69G A70G | -0.469
C27U C46U C66U A69G A70G C71U | -0.166
G1A C46U C66U A69G A70G C71U | -0.158
G1A C46U C66A | 0.0129
U2C C66A C71U | -0.0382
G1A A43C C66U A70G C71U | -0.235
G1A U2C G6A C27U A43C C46U A69G A70U C71U | -0.408
U2G C27U C66A C71U | -0.148
G6U C66U | -0.0366
U2C A43C C46U C66U C71U | -0.19
U2C G6A A43C C46U C66U | -0.0992
U2C G6A A43C C46U C66A | -0.2
U2C C27U C46U A69G A70U C71U | -0.216
U2G G6U C27U A43C A69G C71U | -0.439
G1A G6A C66U A69G A70U | -0.102
G1A U2C G6A C27U C66U A70G C71U | -0.0371
G1A U2G G6U C46U A69G A70G C71U | -0.309
G1A U2C G6A C46U A70G C71U | -0.00868
G1A U2C C27U C46U C66U A69G A70U | -0.184
G1A U2C C27U C46U C66U A69G A70G | -0.11
U2G G6U A43C C46U C66A A70U | -0.00113

Variant | yeast fitness (ln)
G1A C27U C46U C66A A70U | -0.182
G6A A70U C71U | -0.14
G1A G6U A43C A69G A70U | -0.326
G6U C27U A43C C66A A70U | -0.185
G1A G6A C27U A43C C46U C66U A69G A70G | -0.309
G1A G6A A43C C46U A69G A70G | -0.251
G1A C27U C66A A70G | -0.212
G1A U2C G6U C27U A70G C71U | -0.212
U2C G6A A43C C46U C66U A70U | -0.209
G1A U2C G6U C27U A43C C46U C66U A70U | -0.243
G6U C66U A69G A70U | -0.261
U2C C27U A43C C66A | -0.155
U2C C46U C66U A69G A70U | -0.0518
G1A G6U A43C C46U A70U | -0.219
U2C G6A C66A A70G | -0.0699
A43C C46U C66A A69G C71U | -0.26
G1A U2C G6A C27U A43C C46U C66U A70U | -0.0654
G1A U2G C27U C46U C66A C71U | -0.0936
G1A U2G G6U C27U C46U C66A A69G A70G C71U | -0.417
U2C G6A C66A A70G C71U | -0.286
U2C G6A A43C C46U C66A A69G A70G C71U | -0.112
U2C C27U A43C C66U A69G A70G | -0.332
G6U C27U C66A | -0.0293
G1A U2C G6U C46U C66U A69G A70G C71U | -0.0644

Variant | yeast fitness (ln)
G6U C46U C66A A69G A70G | -0.00994
G1A C46U A69G A70U C71U | -0.359
U2G G6A C27U C66U A69G C71U | -0.409
U2G C27U C46U C66U | -0.0703
U2G C27U C66U A69G C71U | -0.282
C27U C46U C66U C71U | -0.376
G1A U2G C27U A43C C66U A70U | -0.282
U2G C46U C66A A70G C71U | -0.116
G1A C27U A70G C71U | -0.11
G1A U2G G6A C27U A70U C71U | -0.264
U2G A69G A70G C71U | -0.191
G1A U2G G6U A43C C46U A70U | -0.235
G1A G6U C27U C46U C66A C71U | -0.0536
U2C C27U A43C | -0.0586
G1A U2G G6A C46U C66A A70U C71U | -0.134
U2G G6A C46U C66A A69G A70G C71U | -0.193
G1A G6A C27U A69G A70G | -0.342
G1A U2C C27U A43C A69G A70G C71U | -0.0597
G6U A43C C66U A70U C71U | -0.481
G6A C27U C66U A69G A70G | -0.368
U2C G6A A43C C46U C66U A69G C71U | -0.332
G1A G6A A43C C66U A69G A70G | -0.253
G1A U2C G6U C46U C66U C71U | -0.0885
U2C G6U C27U A43C C66A A70G C71U | -0.0868

Variant | yeast fitness (ln)
U2G A43C C66U A69G A70U | -0.307
G1A U2G C27U A43C A69G A70G C71U | -0.262
U2C C27U C46U C66A C71U | -0.0945
A43C A70U | -0.0384
G1A U2C G6A C66U A70U C71U | -0.159
U2G G6U C27U C66A C71U | -0.168
U2G C27U C66U A69G A70U C71U | -0.433
U2G A69G | -0.112
G1A G6A A43C A70G C71U | -0.27
G1A U2G G6U C46U A70U | -0.246
U2G G6A C27U C46U A70G C71U | -0.207
G1A U2G C27U C66U A69G A70U | -0.35
G1A U2C G6A C46U C66A A70U C71U | -0.102
G1A C46U A70U C71U | -0.0276
U2C G6A C27U A43C C46U C66A A70G C71U | -0.0721
U2G G6U C46U C66U A69G A70U | -0.264
G1A U2G G6U C46U C66A A70G C71U | -0.511
U2G C27U A43C C46U C66U A69G A70U C71U | -0.395
U2C A70G | 0.00112
G1A G6U C27U A43C C46U A69G A70G C71U | -0.414
G1A A43C | -0.119
G1A C66A A69G A70G C71U | -0.158
G1A C27U A43C A70U | -0.329
G1A U2G G6A A43C C66A A69G A70G C71U | -0.253

Variant | yeast fitness (ln)
U2C G6A C27U A43C C66A A70G C71U | -0.0895
U2G G6U C27U A43C C66A A70G | -0.214
U2C G6U A43C C66U A70G | -0.279
G1A U2G G6U C66A A70G C71U | -0.525
U2G G6U C27U A43C C46U C66A A70U C71U | -0.629
G1A U2G G6U C27U A43C C66A A69G A70G C71U | -0.461
U2G G6U C46U C66U A69G A70U C71U | -0.39
G1A U2G G6A A70U C71U | -0.0851
C66U A69G A70G C71U | -0.106
U2C G6U C27U A43C C46U C66U A70G | -0.304
U2C G6A C27U A43C C66U A69G A70U | -0.33
U2G G6U C27U A70G | -0.211
U2C G6U C46U A69G A70G | -0.0922
U2G G6U C66A A69G A70U C71U | -0.726
U2C G6U A43C C46U A69G A70U | -0.0621
G1A U2C G6U C27U C66U A70G C71U | -0.496
C27U C46U C66A A69G A70U C71U | -0.396
U2C G6U A43C C46U C66U A70U C71U | -0.254
G6U A43C C46U C66A A69G A70G | -0.147
G6U C27U A69G A70U C71U | -0.513
G1A U2C G6U C27U C46U C66U A69G A70U | -0.222
U2G G6U C27U A43C C46U C66U A69G A70U C71U | -0.507
C27U C46U C66A A70G | -0.0605

— the RNAGym collection of RNA variant scans (doi:10.1038/s41586-018-0170-7)
